From ChEMBL document CHEMBL4130487, “A pentanoic acid derivative targeting matrix metalloproteinase-2 (MMP-2) induces apoptosis in a chronic myeloid leukemia cell line” (Eur J Med Chem, 2017) come the findings set out here.

Activity calls are given as the source filed them. No cut-off for these calls is given here.

The subject of experiment [1] is K562. The experiment in a line: Anti-invasive activity against human K562 cells assessed as at 2.5 uM after 24 hrs by CyQuantGR dye based fluorimetric QCM EC matrix assay relative to control. It is filed as functional. As to conditions: K562, 24 h. Put shortly: (§1)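 K562 cells (1X10^6 cells/ml) starved overnight in FBS-free medium, then placed in inserts in FBS-free medium with 5% BSA, with 5% FBS medium below as chemoattractant. Treated at 2.5, 5 and 10 μM in triplicate for 24 h alongside an untreated control. Invaded cells were detached, stained with CyQuantGR and read by fluorescence (ex 480/em 520 nm). Results given as % of control, mean ± SD.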

In experiment [2] the test system is K562. Nature of the experiment: Induction of apoptosis in human K562 cells assessed as DNA nick generation after 48 hrs by DAPI staining based fluorescence microscopic method.
Experiment [3] concerns K562. The experiment in a line: Induction of apoptosis in human K562 cells assessed as live cells at 10 uM after 48 hrs by Annexin V-FITC/propidium iodide staining based flow cytometry (reference value: 90.1%). It is filed as functional.
For experiment [4], the system named is K562. The experiment in a line: Cell cycle arrest in human K562 cells assessed as accumulation at G1-phase at 2.5 uM after 24 hrs by propidium iodide staining based flow cytometry (reference value: 27.5%).
The next experiment deals with MDA-MB-231. The experiment in a line: Cytotoxicity against human MDA-MB-231 cells assessed as reduction in cell viability after 48 hrs by MTT assay. It is filed as functional, cell-based. Conditions: MDA-MB-231, 48 h. A digest of the protocol: (§2)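 A549, MDA-MB-231, K562, U937 and PBMC (PBMC from healthy donors) seeded at 1×10^3 cells/well and left 24 h, then exposed to compounds for 48 h at 37 °C, 5% CO2. Adherent lines were grown in DMEM, the others in RPMI-1640 with 10% heat-inactivated FBS. MTT read-out; viability expressed as % of untreated control. IC50 taken as the concentration giving 50% viability loss.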
On the technique in general: Formazan colour is commonly taken as a measure of viable cells.

A further experiment has as its system A549. Nature of the experiment: Cytotoxicity against human A549 cells assessed as reduction in cell viability after 48 hrs by MTT assay. It is filed as functional, cell-based. Conditions: A549, 48 h. A digest of the protocol: as §2
The test system of experiment [5] is K562. The experiment in a line: Cell cycle arrest in human K562 cells assessed as accumulation at G1-phase at 5 uM after 48 hrs by propidium iodide staining based flow cytometry (reference value: 27.5%). It is filed as functional.
The test system of experiment [6] is K562. The experiment in a line: Downregulation of MMP2 protein expression in human K562 cells assessed as MMP2 positive population at 10 uM after 48 hrs by FITC staining based flow cytometry (reference value: 98.4%).
For experiment [7], the system named is K562. Nature of the experiment: Cell cycle arrest in human K562 cells assessed as accumulation at G2/M-phase at 5 uM after 48 hrs by propidium iodide staining based flow cytometry (reference value: 35.3%). In kind it is functional. (In general: Flow cytometry measures light scatter and fluorescence of single cells or particles in a stream.)
In experiment [8] the test system is K562. The experiment in a line: Cell cycle arrest in human K562 cells assessed as accumulation at G1/S-phase at 5 uM after 48 hrs by propidium iodide staining based flow cytometry (reference value: 21.8%). It is filed as functional.
Experiment [9] addresses MMP-2/MMP-9 (Homo sapiens) (UniProt P08253+P14780). Nature of the experiment: Selectivity ratio of IC50 for recombinant human MMP9 (Phe107 to Pro449 residues) expressed in Escherichia coli to IC50 for recombinant human MMP2 (Tyr110 to Asp452 residues).
Another experiment concerns the target T1, Interstitial collagenase (Homo sapiens, UniProt P03956).
T1 sequence (P03956 whole entry): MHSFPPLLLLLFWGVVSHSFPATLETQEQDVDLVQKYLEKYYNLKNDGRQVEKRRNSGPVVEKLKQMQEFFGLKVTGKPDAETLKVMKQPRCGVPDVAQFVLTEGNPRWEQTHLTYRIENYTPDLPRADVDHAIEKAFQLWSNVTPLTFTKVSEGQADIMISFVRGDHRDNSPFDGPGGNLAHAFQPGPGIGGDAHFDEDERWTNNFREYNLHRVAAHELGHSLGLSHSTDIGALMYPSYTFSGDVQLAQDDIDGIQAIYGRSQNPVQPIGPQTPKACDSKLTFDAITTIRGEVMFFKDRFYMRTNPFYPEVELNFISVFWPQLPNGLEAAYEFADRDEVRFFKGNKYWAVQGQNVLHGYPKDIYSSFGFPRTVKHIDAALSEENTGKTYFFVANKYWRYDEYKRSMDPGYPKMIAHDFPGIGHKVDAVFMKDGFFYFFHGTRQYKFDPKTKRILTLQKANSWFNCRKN
Nature of the experiment: Inhibition of recombinant human MMP1 (Phe100 to Gln268 residues) using Ac-Pro-Leu-Gly-S-Leu-Leu-Gly-OEt as substrate after 1 hr measured at 1 min time interval for 30 mins by microplate photometric method. A digest of the protocol:
(§3)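 Commercial MMP kits; compound preincubated with enzyme before chromogenic substrate was added. Reactions at 37 °C for 1 h, with at least six inhibitor concentrations in triplicate. Absorbance at 410 nm read every 1 min for 30 min. NNGH used as reference inhibitor. IC50 taken from semi-logarithmic dose-response plots.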

For experiment [10], the system named is K562. The experiment in a line: Cell cycle arrest in human K562 cells assessed as accumulation at G1/S-phase at 10 uM after 24 hrs by propidium iodide staining based flow cytometry (reference value: 21.8%).
Experiment [11] relates to K562. The experiment in a line: Induction of apoptosis in human K562 cells assessed as late apoptotic cells at 2.5 uM after 48 hrs by Annexin V-FITC/propidium iodide staining based flow cytometry (reference value: 0.3%). In kind it is functional.
In experiment [12] the test system is K562. Nature of the experiment: Downregulation of MMP2 protein expression in human K562 cells assessed as MMP2 negative population at 2.5 uM after 48 hrs by FITC staining based flow cytometry (reference value: 1.6%).
For experiment [13], the target named is Matrix metalloproteinase-9 (Homo sapiens, UniProt P14780). The experiment in a line: Inhibition of recombinant human MMP9 (Phe107 to Pro449 residues) expressed in Escherichia coli using Ac-Pro-Leu-Gly-S-Leu-Leu-Gly-OEt as substrate after 1 hr measured at 1 min time interval for 30 mins by microplate photometric method. Put shortly: as §3
In experiment [14] the test system is K562. The experiment in a line: Anti-invasive activity against human K562 cells at 5 uM after 24 hrs by CyQuantGR dye based fluorimetric QCM EC matrix assay relative to control. It is filed as functional. Conditions: K562, 24 h. Put shortly:
as §1

For experiment [15], the system named is K562. Nature of the experiment: Induction of apoptosis in human K562 cells assessed as late apoptotic cells at 5 uM after 48 hrs by Annexin V-FITC/propidium iodide staining based flow cytometry (reference value: 0.3%). It is filed as functional.
In experiment [16] the test system is K562. The experiment in a line: Induction of apoptosis in human K562 cells assessed as early apoptotic cells at 10 uM after 48 hrs by Annexin V-FITC/propidium iodide staining based flow cytometry (reference value: 9.6%). In kind it is functional.
Another experiment relates to PBMC. Nature of the experiment: Cytotoxicity against human PBMC assessed as reduction in cell viability after 48 hrs by MTT assay. It is filed as cell-based. Put shortly:
as §2

The subject of the next experiment is U-937. Nature of the experiment: Cytotoxicity against human U937 cells assessed as reduction in cell viability after 48 hrs by MTT assay. Conditions: U-937, 48 h. It is filed as functional, cell-based. Put shortly: as §2
The subject of experiment [17] is K562. The experiment in a line: Cell cycle arrest in human K562 cells assessed as accumulation at sub-G1 phase at 10 uM after 48 hrs by propidium iodide staining based flow cytometry (reference value: 1%). It is filed as functional.

Matrix metalloproteinase-9, sequence (P14780 whole entry): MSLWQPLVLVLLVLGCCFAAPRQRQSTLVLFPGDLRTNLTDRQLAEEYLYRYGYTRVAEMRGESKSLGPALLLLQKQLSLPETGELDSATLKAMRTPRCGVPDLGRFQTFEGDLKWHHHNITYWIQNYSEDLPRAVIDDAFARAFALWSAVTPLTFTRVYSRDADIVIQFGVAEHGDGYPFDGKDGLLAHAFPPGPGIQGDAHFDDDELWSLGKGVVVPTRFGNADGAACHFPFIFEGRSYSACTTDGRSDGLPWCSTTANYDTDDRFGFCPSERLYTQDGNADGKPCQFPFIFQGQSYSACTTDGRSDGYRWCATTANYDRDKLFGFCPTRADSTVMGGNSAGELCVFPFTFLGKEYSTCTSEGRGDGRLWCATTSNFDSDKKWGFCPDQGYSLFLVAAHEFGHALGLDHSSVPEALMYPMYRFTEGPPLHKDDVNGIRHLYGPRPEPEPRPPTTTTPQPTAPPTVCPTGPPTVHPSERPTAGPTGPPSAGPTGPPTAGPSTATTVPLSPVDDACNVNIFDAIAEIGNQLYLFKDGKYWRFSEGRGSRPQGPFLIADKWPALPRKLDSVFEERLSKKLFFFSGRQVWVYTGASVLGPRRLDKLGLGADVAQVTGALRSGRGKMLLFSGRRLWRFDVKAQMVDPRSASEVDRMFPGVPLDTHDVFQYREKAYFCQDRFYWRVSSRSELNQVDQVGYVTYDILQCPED

As for `CCCCCNC(=O)CC[C@H](NS(=O)(=O)c1ccc([N+](=O)[O-])cc1)C(=O)O`, in the experiment on K562 [1], the inhibition – broadly, the relative decrease from the control value, in per cent – at 2.5 µM came out at 12.4%. Moreover, in the experiment on K562 [2], the result was Active. The Activity in the experiment on K562 [3] is 74%; with K562 [4], 30.7%; in the experiment on K562 [5], 33.4%; in the experiment with K562 [6], 15.6%; in the experiment with K562 [7] it was 32.2%; in the experiment with K562 [8], 19.6%. In addition, the Activity is reported as 14% in the experiment with K562 [10]; 11.6% in the experiment on K562 [11]; 73.7% with K562 [12]; 8.5% in the experiment on K562 [15]; 15.4% with K562 [16]; 4.6% with K562 [17]. In addition, the IC50 (in general, the midpoint of a concentration-inhibition curve) in the experiment on MDA-MB-231 is 162 µM; in the experiment on A549 it was 206 µM; at Interstitial collagenase, greater than 500 µM; in experiment [13], 6.8 µM; in the experiment with PBMC it was greater than 1000 µM; with U-937 it was 32.1 µM. For the same compound, the Ratio IC50 in experiment [9] came out at 1.42. The same compound yielded an inhibition at 5 µM in the experiment with K562 [14] of 14.2%.
